Laboratory results published in ChEMBL document CHEMBL1132287, “Selective, tight-binding inhibitors of integrin alpha4beta1 that inhibit allergic airway responses” (J Med Chem, 1999).
*1 amine or outer side, *2 acyl side, *3 side chain or, on linkers, in order; H or OH if unused. Where a SMILES comes first, the peptide text is derived from it. [ ]: non-standard residue; d: D form. The star is where a group is joined. X1 = O=C(Cc1ccc(N[*:1])cc1)[*:2]; NH(2-Me-phenyl) = Cc1ccccc1N*; PhAc = O=C(Cc1ccccc1)*; CO = O=C([*:1])[*:2]; Ahx = NCCCCCC(=O)O

What was measured:
Integrin alpha-4/beta-1 [1] = target: T1, Integrin alpha-4/beta-1 (Homo sapiens, UniProt P05556+P13612); experiment: Inhibition of integrin alpha4-beta1 binding to VCAM-Ig; assay type: protein-complex assay
T1 sequence (P05556 whole entry, one chain of several): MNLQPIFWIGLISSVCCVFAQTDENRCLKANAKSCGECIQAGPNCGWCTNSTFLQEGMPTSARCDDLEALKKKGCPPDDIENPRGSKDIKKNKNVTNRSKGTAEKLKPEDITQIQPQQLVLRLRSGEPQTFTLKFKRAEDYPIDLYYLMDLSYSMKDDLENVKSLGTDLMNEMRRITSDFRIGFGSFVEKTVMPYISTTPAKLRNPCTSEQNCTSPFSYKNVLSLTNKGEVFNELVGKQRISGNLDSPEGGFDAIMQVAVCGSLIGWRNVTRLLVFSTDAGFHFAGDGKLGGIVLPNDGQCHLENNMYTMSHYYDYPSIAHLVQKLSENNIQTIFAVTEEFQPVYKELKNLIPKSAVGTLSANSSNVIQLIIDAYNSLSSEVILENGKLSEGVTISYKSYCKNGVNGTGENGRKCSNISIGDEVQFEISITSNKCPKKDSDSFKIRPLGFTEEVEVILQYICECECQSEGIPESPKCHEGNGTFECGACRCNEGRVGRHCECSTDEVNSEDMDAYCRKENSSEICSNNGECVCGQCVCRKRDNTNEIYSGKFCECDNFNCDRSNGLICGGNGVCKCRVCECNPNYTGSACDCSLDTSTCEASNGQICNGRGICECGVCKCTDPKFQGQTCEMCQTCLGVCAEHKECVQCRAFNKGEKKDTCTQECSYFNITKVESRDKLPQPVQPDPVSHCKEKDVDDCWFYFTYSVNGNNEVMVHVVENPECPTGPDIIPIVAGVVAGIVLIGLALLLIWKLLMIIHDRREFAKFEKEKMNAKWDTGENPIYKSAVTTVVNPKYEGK

Integrin alpha-4/beta-1 [2] = target: T1, Integrin alpha-4/beta-1; experiment: Inhibition of integrin alpha4-beta1 adhesion to Jurkat cells; assay type: cell-based
Outline: (§1)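 BCECF-AM-labeled Jurkat cells (20 min, 37 °C) incubated 30 min with serial inhibitor dilutions or vehicle plus 1 mM MnCl2 in wells coated overnight at 4 °C with 1 ug/mL CS-1–BSA conjugate; after washing, bound cells read by fluorescence at 530 nm.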

[3] = Inhibition of integrin alpha6-beta1 adhesion using K562 cells expressing alpha-6; assay type: cell-based, Homo sapiens
Outline: (§2)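 BCECF-AM-labeled cells incubated 30 min at room temperature with inhibitor (1 nM–100 uM serial dilutions) or vehicle plus 1 mM MnCl2 in wells coated overnight at 4 °C with ligand; bound cells read at 530 nm. alpha4beta7: JY cells on CS-1–BSA 1 ug/mL; alpha5beta1: K562 on human 120 kD fibronectin fragment 5 ug/mL; alpha6beta1: alpha6-K562 on mouse laminin 20 ug/mL. IC50 from inhibition curves.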

Integrin alpha-4/beta-7 = target: T2, Integrin alpha-4/beta-7 (Homo sapiens, UniProt P13612+P26010); experiment: Inhibition of integrin alpha4-beta7 adhesion to JY cells; assay type: cell-based; outline: as §2
T2 sequence (P13612 whole entry): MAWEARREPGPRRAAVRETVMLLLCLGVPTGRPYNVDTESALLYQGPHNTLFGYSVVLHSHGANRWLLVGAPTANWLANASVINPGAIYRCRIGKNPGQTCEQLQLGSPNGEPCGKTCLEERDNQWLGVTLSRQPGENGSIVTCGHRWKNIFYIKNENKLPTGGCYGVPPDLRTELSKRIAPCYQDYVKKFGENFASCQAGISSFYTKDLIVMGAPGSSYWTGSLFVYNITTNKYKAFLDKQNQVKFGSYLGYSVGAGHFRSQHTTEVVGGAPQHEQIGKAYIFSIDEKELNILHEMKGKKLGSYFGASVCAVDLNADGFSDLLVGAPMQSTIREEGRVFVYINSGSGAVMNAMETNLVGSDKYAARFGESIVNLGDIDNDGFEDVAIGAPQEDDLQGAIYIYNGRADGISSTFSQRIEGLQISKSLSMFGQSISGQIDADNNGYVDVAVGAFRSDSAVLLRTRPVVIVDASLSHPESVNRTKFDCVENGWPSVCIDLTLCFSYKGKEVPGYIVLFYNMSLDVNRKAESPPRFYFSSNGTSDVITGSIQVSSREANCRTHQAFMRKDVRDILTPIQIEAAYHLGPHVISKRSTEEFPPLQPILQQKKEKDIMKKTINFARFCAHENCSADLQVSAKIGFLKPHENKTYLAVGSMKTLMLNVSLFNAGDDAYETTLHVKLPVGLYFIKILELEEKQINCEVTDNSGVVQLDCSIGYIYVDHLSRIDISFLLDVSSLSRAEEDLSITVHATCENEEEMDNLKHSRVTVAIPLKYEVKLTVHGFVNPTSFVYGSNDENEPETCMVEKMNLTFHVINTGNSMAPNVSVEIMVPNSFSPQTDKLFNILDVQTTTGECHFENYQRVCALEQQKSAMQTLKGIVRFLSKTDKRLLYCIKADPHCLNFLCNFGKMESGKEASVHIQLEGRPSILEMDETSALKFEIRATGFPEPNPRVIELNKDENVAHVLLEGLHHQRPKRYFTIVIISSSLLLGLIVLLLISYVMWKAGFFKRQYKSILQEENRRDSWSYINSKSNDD
T2 sequence (P26010 whole entry): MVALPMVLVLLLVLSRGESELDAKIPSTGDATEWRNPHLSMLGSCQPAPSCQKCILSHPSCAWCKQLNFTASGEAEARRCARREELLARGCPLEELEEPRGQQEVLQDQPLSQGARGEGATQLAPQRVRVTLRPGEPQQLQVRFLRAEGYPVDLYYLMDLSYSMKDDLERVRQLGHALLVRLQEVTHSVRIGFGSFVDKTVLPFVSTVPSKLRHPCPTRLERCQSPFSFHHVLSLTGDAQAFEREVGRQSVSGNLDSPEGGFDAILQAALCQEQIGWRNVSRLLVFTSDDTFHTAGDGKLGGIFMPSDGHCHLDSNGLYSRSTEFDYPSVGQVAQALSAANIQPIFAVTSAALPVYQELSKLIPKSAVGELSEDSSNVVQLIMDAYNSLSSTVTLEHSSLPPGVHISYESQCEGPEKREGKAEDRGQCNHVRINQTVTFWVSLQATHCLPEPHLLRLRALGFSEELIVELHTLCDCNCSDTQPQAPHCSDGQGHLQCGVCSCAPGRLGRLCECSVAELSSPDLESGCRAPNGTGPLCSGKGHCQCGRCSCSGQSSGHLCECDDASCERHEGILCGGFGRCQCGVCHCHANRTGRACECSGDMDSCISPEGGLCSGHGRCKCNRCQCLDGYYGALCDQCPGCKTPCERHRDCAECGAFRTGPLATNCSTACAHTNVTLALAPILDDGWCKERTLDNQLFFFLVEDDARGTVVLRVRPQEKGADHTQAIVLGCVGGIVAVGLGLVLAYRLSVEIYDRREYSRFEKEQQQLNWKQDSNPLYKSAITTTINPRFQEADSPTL

Integrin alpha-5/beta-1 = Integrin alpha-5/beta-1 (Homo sapiens, UniProt P05556+P08648); experiment: Inhibition of integrin alpha5-beta1 adhesion to K562 cells; assay type: cell-based; outline: as §2
[4] = target: Integrin alpha-IIb/beta-3 (Homo sapiens, UniProt P05106+P08514); experiment: Inhibition of integrin alphaIIb-beta3 adhesion to human citreated platelets
Chain of Integrin alpha-IIb/beta-3 (P05106 27-788 limits assumed): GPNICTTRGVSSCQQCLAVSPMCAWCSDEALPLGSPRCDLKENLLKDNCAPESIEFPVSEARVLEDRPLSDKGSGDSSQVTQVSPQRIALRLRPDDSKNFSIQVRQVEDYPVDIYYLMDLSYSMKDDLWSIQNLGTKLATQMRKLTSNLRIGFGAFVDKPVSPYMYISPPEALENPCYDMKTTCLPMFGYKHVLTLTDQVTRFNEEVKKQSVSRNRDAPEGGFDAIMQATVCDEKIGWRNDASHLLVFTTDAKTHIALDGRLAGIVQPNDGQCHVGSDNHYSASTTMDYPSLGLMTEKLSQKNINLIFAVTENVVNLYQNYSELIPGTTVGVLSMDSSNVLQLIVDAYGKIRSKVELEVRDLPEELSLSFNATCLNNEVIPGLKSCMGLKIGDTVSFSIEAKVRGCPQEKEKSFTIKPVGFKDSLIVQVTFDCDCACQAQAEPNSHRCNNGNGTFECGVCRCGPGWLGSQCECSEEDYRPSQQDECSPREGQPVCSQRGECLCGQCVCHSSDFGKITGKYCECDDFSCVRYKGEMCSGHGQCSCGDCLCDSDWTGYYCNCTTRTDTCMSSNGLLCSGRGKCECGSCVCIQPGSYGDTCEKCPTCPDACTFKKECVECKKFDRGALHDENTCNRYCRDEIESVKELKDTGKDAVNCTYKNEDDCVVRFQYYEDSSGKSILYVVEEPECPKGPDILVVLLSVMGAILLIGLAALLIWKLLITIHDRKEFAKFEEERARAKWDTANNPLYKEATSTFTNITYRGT
Chain of Integrin alpha-IIb/beta-3 (P08514 32-887 limits assumed): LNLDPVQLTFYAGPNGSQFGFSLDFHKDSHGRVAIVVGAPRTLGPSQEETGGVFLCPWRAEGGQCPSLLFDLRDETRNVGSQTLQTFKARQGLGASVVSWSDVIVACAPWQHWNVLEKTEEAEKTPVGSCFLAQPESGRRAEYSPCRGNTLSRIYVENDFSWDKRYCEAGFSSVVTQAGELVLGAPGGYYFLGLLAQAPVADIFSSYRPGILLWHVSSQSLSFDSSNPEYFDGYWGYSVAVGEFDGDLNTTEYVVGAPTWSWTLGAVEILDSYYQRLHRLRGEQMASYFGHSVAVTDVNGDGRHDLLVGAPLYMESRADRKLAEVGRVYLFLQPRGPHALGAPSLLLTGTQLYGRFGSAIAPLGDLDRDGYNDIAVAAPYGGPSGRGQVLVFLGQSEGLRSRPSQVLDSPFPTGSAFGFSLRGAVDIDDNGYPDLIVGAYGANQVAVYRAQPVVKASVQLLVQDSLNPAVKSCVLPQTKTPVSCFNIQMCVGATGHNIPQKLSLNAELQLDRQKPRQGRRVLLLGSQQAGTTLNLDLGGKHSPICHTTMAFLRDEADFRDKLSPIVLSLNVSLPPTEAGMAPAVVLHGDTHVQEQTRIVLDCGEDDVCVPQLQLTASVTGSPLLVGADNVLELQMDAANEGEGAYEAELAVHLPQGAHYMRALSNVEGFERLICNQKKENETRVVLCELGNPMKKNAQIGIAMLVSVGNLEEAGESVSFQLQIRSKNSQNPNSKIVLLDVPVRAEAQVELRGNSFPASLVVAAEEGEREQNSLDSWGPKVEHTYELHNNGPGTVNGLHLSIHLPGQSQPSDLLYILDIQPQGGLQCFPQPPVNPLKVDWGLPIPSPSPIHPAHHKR
Chain of Integrin alpha-IIb/beta-3 (P08514 891-1039 limits assumed): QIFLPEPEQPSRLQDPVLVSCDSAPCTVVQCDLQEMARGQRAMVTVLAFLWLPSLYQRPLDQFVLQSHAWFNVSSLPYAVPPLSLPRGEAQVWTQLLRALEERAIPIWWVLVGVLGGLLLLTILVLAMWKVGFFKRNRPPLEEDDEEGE

[5] = target: Intercellular adhesion molecule (ICAM-1), Integrin alpha-L/beta-2 (Homo sapiens, UniProt P05107+P05362+P20701); experiment: Inhibition of ICAM-1 transfected CHO cell adhesion to integrin alphaL-beta2 of human JY cells; assay type: cell-based
Chain of Intercellular adhesion molecule (ICAM-1), Integrin alpha-L/beta-2 (P20701 whole entry): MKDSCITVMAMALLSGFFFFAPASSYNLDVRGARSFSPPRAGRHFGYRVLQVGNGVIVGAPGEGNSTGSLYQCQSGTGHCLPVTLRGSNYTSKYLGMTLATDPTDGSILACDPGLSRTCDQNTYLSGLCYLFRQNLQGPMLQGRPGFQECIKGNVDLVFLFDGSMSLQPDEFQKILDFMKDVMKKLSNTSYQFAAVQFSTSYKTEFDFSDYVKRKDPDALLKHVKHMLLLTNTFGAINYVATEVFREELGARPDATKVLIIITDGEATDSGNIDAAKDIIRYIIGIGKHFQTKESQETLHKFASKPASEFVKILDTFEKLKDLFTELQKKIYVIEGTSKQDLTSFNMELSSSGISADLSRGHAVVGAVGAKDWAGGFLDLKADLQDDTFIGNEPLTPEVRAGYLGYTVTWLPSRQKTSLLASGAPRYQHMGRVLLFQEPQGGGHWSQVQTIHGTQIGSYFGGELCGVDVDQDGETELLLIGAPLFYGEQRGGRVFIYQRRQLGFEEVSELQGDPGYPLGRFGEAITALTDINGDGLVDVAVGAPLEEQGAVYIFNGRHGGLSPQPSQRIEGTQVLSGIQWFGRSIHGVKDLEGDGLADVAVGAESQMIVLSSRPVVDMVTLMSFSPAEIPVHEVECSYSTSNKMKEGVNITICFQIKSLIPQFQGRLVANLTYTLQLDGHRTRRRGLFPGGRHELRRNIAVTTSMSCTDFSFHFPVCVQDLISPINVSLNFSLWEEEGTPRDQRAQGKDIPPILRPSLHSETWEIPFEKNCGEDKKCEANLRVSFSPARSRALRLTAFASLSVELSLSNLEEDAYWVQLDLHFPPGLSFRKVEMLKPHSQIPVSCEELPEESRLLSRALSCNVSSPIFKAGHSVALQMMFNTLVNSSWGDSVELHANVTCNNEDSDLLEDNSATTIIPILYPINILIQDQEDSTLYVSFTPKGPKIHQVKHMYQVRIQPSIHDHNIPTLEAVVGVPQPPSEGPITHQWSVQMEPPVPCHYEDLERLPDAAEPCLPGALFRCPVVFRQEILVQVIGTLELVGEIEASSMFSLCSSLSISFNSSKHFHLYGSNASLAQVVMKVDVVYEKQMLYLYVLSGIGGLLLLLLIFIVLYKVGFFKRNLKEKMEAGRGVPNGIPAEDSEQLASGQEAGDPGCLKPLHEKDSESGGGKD
Chain of Intercellular adhesion molecule (ICAM-1), Integrin alpha-L/beta-2 (P05362 whole entry): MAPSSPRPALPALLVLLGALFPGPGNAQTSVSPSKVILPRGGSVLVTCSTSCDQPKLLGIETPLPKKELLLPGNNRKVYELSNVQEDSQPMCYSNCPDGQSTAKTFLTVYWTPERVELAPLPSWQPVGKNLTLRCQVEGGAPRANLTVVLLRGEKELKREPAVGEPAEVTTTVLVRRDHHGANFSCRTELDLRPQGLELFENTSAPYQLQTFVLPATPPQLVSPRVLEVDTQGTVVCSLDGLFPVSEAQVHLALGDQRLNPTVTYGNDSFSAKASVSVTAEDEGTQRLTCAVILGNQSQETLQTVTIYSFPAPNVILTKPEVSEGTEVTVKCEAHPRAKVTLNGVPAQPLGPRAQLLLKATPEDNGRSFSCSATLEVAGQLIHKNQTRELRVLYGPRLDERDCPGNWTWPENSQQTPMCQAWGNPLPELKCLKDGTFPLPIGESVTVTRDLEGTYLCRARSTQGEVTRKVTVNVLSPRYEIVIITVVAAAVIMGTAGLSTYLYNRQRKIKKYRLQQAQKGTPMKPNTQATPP
Chain of Intercellular adhesion molecule (ICAM-1), Integrin alpha-L/beta-2 (P05107 whole entry): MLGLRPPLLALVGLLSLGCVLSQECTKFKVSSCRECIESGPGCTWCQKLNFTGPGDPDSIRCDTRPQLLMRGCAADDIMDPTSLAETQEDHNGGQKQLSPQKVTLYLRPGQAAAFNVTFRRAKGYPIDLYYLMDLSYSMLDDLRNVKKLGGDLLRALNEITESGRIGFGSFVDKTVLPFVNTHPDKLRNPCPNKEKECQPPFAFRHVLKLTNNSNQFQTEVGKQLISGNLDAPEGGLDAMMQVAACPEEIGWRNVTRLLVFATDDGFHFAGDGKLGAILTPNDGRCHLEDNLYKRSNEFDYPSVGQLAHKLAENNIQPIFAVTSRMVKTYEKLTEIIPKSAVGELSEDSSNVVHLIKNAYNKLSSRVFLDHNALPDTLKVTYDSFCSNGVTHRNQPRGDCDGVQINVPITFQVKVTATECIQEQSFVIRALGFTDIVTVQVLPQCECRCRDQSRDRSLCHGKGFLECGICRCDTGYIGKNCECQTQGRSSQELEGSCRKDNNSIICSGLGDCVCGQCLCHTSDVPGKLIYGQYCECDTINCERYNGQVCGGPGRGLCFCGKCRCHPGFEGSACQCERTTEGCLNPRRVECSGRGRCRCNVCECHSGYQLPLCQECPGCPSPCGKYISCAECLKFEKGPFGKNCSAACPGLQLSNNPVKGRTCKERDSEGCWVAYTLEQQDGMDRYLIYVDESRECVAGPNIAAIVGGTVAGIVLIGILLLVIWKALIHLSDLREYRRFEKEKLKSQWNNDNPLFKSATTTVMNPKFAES

[6] = target: Integrin alpha1/beta1 (Homo sapiens); experiment: Inhibition of integrin alpha1-beta1 adhesion using K562 cells expressing alpha-1
Integrin alpha-4/beta-1 [7] = target: T1, Integrin alpha-4/beta-1; experiment: Inhibition of VCAM-Ig binding to integrin alpha4-beta1 of Jurkat cells; assay type: cell-based
Integrin alpha-4/beta-1 [8] = target: T1, Integrin alpha-4/beta-1; experiment: Inhibition of integrin alpha4-beta1 adhesion to Jurkat cells (No inhibition); assay type: cell-based; outline: as §1
[9] = Inhibition of integrin alpha1-beta1 adhesion using K562 cells expressing alpha-1; assay type: cell-based, Homo sapiens

SMILES | IC50 (Integrin alpha-4/beta-1 [1]) [nM] | IC50 (Integrin alpha-4/beta-1 [2]) [nM] | also measured
Cc1ccccc1NC(=O)Nc1ccc(CC(=O)N[C@@H](CC(C)C)C(=O)N[C@@H](CC(=O)O)C(=O)N[C@H](C(=O)N2CCC[C@H]2C(=O)N[C@@H](CO)C(=O)N[C@H](C(=O)O)[C@@H](C)O)C(C)C)cc1 ({NH(2-Me-phenyl)-CO}-[X1]LDVPST-OH) | 1 | 5 | 
Cc1ccccc1NC(=O)Nc1ccc(CC(=O)N[C@@H](CC(C)C)C(=O)N[C@@H](CC(=O)O)C(=O)N[C@H](C(=O)N2CCC[C@H]2C(N)=O)C(C)C)cc1 ({NH(2-Me-phenyl)-CO}-[X1]LDVP-NH2) | 1 | 8 | 
Cc1ccccc1NC(=O)Nc1ccc(CC(=O)N[C@@H](CC(C)C)C(=O)N[C@@H](CC(=O)O)C(=O)N[C@H](C(=O)O)C(C)C)cc1 | 0.6 | 6 | IC50 [3]: > 100000 nM; IC50 (Integrin alpha-4/beta-7): 8000 nM; IC50 (Integrin alpha-5/beta-1): > 100000 nM; IC50 [4]: > 100000 nM; IC50 [5]: > 50000 nM; IC50 [6]: > 100000 nM
Cc1ccccc1NC(=O)Nc1ccc(CC(=O)O)cc1 |  |  | IC50 (Integrin alpha-4/beta-1 [7]): No inhibition; IC50 (Integrin alpha-4/beta-1 [8]): Not Active
Cc1ccccc1NC(=O)Nc1ccc(CC(=O)N[C@@H](CCCCNC(=O)CCCCCN)C(=O)N[C@@H](CC(=O)O)C(=O)N[C@H](C(=O)N2CCC[C@H]2C(=O)O)C(C)C)cc1 ({NH(2-Me-phenyl)-CO}-[X1]K(Ahx)DVP-OH) | 4 | 20 | 
CC(C)C[C@H](NC(=O)Cc1ccc(NC(=O)OCc2ccccc2)cc1)C(=O)N[C@@H](CC(=O)O)C(=O)N[C@H](C(=O)O)C(C)C | 30 | 200 | 
Cc1ccccc1NC(=O)Nc1ccc(CC(=O)N[C@@H](CC(C)C)C(=O)O)cc1 |  |  | IC50 (Integrin alpha-4/beta-1 [7]): No inhibition; IC50 (Integrin alpha-4/beta-1 [8]): Not Active
CC(C)C[C@H](NC(=O)Cc1ccc(O)cc1)C(=O)N[C@@H](CC(=O)O)C(=O)N[C@H](C(=O)O)C(C)C | 430 | 5000 | 
CC(C)C[C@H](NC(=O)Cc1ccccc1)C(=O)N[C@@H](CC(=O)O)C(=O)N[C@H](C(=O)O)C(C)C (PhAc-Leu-Asp-Val-OH) | 1000 | 40000 | 
CC(C)C[C@H](NC(=O)Cc1ccc(NC(=O)c2ccccc2)cc1)C(=O)N[C@@H](CC(=O)O)C(=O)N[C@H](C(=O)O)C(C)C | 295 | 3250 | 
Cc1ccccc1NC(=O)Nc1ccc(CC(=O)N[C@@H](CC(C)C)C(=O)N[C@@H](CC(=O)O)C(=O)N[C@H](C(=O)N2CCC[C@H]2C(=O)O)C(C)C)cc1 ({NH(2-Me-phenyl)-CO}-[X1]LDVP-OH) |  |  | IC50 [3]: > 100000 nM; IC50 (Integrin alpha-4/beta-7): 2000 nM; IC50 [4]: > 100000 nM; IC50 [9]: > 100000 nM; IC50 [5]: > 100000 nM
Cc1ccccc1NC(=O)Nc1ccc(CC(=O)N[C@@H](CC(C)C)C(=O)N[C@@H](CC(=O)O)C(=O)O)cc1 | 18 | 68 | IC50 [3]: > 100000 nM; IC50 (Integrin alpha-4/beta-7): 59000 nM; IC50 (Integrin alpha-5/beta-1): > 100000 nM; IC50 [4]: > 100000 nM; IC50 [9]: > 100000 nM; IC50 [5]: > 100000 nM
CC[C@H](C)[C@H](N)C(=O)N[C@@H](CC(C)C)C(=O)N[C@@H](CC(=O)O)C(=O)N[C@H](C(=O)O)C(C)C (H-ILDV-OH) | 66000 | 175000 | 
CC(C)C[C@H](NC(=O)Cc1ccc(NC(=O)Nc2ccccc2)cc1)C(=O)N[C@@H](CC(=O)O)C(=O)N[C@H](C(=O)O)C(C)C | 3 | 30 | 
CC(C)C[C@H](NC(=O)[C@@H](N)Cc1ccc(O)cc1)C(=O)N[C@@H](CC(=O)O)C(=O)N[C@H](C(=O)O)C(C)C (H-YLDV-OH) | 12600 | 51000 | 
